The source made the active and inactive calls. No cut-off for these calls is given here.
Columns and labels:
[1] = molecular target: Histone deacetylase 3/Nuclear receptor corepressor 2 (HDAC3/NCoR2) (Homo sapiens, UniProt O15379); test: Inhibition of recombinant human full-length C-terminal His-tagged HDAC3 (395 to 489 residues)/human NCOR2 expressed in baculovirus infected Sf9 insect cells using Boc-L-Lys(Ac)-AMC as substrate pretreated for 5 mins followed by substrate addition measured after 35 mins by fluorescence assay
[2] = molecular target: T1, Protein deacetylase HDAC6 (Homo sapiens) (UniProt Q9UBN7); test: Inhibition of recombinant human HDAC6 at 10 uM using fluorogenic HDAC substrate 3 by fluorescence assay relative to control
T1 sequence (whole entry): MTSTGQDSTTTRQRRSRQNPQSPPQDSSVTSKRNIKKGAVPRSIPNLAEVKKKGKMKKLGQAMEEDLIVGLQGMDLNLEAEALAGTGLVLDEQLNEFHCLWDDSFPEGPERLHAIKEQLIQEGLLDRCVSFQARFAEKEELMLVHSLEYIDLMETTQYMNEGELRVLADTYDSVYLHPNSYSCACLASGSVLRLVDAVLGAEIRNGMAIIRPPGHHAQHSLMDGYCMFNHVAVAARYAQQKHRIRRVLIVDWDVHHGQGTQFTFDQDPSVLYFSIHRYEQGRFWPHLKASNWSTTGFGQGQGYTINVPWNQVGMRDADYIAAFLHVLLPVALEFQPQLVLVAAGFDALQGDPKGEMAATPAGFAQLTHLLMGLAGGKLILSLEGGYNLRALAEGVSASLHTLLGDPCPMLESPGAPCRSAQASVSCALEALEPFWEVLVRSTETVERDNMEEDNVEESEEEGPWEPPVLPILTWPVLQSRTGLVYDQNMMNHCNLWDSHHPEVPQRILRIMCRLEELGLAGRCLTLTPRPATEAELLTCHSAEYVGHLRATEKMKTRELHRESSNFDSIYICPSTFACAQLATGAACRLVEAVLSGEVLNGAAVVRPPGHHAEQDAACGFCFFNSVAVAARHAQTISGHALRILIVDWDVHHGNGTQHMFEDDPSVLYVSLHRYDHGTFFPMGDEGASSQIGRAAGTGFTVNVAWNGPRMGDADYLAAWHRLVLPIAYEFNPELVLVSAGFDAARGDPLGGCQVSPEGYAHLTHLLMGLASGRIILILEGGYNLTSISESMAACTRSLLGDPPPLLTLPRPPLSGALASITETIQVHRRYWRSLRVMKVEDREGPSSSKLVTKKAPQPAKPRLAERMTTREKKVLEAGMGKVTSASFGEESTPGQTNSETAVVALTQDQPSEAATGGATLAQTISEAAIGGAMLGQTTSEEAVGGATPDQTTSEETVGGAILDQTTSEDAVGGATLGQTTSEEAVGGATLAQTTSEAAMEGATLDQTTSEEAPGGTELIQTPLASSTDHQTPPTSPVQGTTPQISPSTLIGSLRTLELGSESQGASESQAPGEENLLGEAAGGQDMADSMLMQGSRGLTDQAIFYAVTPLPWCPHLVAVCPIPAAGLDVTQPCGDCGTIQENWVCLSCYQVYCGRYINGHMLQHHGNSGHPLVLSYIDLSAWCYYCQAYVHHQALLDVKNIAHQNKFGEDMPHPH
Summary of the method: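 HDAC6 activity was measured with test compound at 10 μM and reported as percent inhibition. Values are mean ± standard deviation of at least two independent experiments, rounded to two significant figures.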

Histone deacetylase 1 = Histone deacetylase 1 (Homo sapiens, UniProt Q13547); test: Inhibition of recombinant full-length human C-terminal FLAG-His-tagged HDAC1 expressed in baculovirus infected Sf9 insect cells using Boc-L-Lys(Ac)-AMC as substrate preincubated for 5 mins followed by substrate addition measured after 35 mins by fluorescence assay
Histone deacetylase 2 = Histone deacetylase 2 (Homo sapiens, UniProt Q92769); test: Inhibition of recombinant human full-length C-terminal His-tagged HDAC2 expressed in baculovirus infected Sf9 insect cells using Boc-L-Lys(Ac)-AMC as substrate preincubated for 5 mins followed by substrate addition measured after 35 mins by fluorescence assay
Histone deacetylase 8 = molecular target: T2, Histone deacetylase 8 (Homo sapiens, UniProt Q9BY41); test: Inhibition of recombinant HDAC8 (unknown origin) expressed in Escherichia coli using fluor de Lys(R) as substrate pretreated for 5 mins followed by substrate addition measured after 35 mins by fluorescence assay
T2 sequence (Q9BY41 whole entry): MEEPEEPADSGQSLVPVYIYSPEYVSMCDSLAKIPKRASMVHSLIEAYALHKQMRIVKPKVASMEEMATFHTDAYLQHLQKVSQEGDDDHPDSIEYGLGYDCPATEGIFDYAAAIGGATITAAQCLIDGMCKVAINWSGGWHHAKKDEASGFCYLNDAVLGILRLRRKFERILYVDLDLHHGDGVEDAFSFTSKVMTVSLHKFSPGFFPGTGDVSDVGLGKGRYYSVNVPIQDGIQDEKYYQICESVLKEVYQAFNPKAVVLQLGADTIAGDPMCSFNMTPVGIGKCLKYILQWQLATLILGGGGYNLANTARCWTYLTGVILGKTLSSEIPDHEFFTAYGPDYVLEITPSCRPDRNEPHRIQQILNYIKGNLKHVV

SH-SY5Y [3] = test: Inhibition of class 2 HDAC in human SH-SY5Y cells assessed as increase in acetylation of alpha-tubulin at 0.1 to 10 uM after 24 hrs by Western blot analysis; format: cell-based
Summary of the method: (§1)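 SH-SY5Y cells were treated with the stated concentrations for 24 h. Lysates were analysed by Western blot for acetylated histone H3 and acetylated α-tubulin.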

SH-SY5Y [4] = test: Inhibition of class 1 HDAC in human SH-SY5Y cells assessed as increase in acetylation of histone H3 at 0.1 to 10 uM after 24 hrs by Western blot analysis; format: cell-based; summary of the method: as §1
SH-SY5Y [5] = test: Cytotoxicity against human SH-SY5Y cells expressing TP53 at 10 uM supplemented with fresh medium containing compound every 3 days measured after 72 hrs by CellTiter96 AQueous one solution cell proliferation assay; format: functional, cell-based
Homo sapiens [6] = species: Homo sapiens; test: Selectivity ratio of IC50 for recombinant full-length human C-terminal FLAG-His-tagged HDAC1 expressed in baculovirus infected Sf9 insect cells to IC50 for recombinant HDAC8 (unknown origin) expressed in Escherichia coli
Kelly = test: Cytotoxicity against human Kelly cells expressing TP53 mutation by CellTiter96 AQueous one solution cell proliferation assay; format: functional, cell-based
SH-SY5Y [7] = conditions: Homo sapiens, at 10 µM
SH-SY5Y [8] = conditions: Homo sapiens, at 10 µM; remark: listed apart in the source
SH-SY5Y [9] = test: Cytotoxicity against human SH-SY5Y cells expressing TP53 by CellTiter96 AQueous one solution cell proliferation assay; format: functional, cell-based
SK-N-AS = test: Cytotoxicity against human SK-N-AS cells expressing TP53 mutation by CellTiter96 AQueous one solution cell proliferation assay; format: functional, cell-based
IMR-5 [10] = test: Cytotoxicity against human IMR5 cells expressing TP53 by CellTiter96 AQueous one solution cell proliferation assay; format: functional, cell-based
Homo sapiens [11] = species: Homo sapiens; test: Selectivity ratio of IC50 for recombinant human full-length C-terminal His-tagged HDAC2 expressed in baculovirus infected Sf9 insect cells to IC50 for recombinant HDAC8 (unknown origin) expressed in Escherichia coli
Homo sapiens [12] = species: Homo sapiens; test: Selectivity ratio of IC50 for recombinant human full-length C-terminal His-tagged HDAC3 (395 to 489 residues)/human NCOR2 expressed in baculovirus infected Sf9 insect cells to IC50 for recombinant HDAC8 (unknown origin) expressed in Escherichia coli
IMR-5 [13] = test: Cytotoxicity against human IMR5 cells expressing TP53 after 48 hrs by CellTiter96 AQueous one solution cell proliferation assay; format: functional, cell-based; conditions: IMR-5, 48 h
Summary of the method: (§2)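 Neuroblastoma cells were exposed to compound for 48 h and viability was read by MTS assay. Values are mean ± standard deviation of at least three independent experiments.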

SH-SY5Y [14] = test: Cytotoxicity against human SH-SY5Y cells expressing TP53 after 48 hrs by CellTiter96 AQueous one solution cell proliferation assay; format: functional, cell-based; summary of the method: as §2

Chain of Histone deacetylase 3/Nuclear receptor corepressor 2 (HDAC3/NCoR2) (O15379 whole entry, the tested form may be a part): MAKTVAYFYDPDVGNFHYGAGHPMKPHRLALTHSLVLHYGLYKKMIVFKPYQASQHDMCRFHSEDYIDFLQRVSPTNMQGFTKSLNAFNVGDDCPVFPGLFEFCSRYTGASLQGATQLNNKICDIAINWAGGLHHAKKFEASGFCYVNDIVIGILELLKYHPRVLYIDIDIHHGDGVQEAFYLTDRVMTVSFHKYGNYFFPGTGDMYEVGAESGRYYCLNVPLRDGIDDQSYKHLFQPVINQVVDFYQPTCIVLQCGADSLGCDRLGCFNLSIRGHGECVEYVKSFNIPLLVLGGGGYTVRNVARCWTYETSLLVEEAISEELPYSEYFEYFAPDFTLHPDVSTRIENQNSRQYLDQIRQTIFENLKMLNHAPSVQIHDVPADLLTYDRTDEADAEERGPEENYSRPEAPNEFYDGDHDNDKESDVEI
Chain of Histone deacetylase 3/Nuclear receptor corepressor 2 (HDAC3/NCoR2) (Q9Y618 whole entry, further chain, the tested form may be a part): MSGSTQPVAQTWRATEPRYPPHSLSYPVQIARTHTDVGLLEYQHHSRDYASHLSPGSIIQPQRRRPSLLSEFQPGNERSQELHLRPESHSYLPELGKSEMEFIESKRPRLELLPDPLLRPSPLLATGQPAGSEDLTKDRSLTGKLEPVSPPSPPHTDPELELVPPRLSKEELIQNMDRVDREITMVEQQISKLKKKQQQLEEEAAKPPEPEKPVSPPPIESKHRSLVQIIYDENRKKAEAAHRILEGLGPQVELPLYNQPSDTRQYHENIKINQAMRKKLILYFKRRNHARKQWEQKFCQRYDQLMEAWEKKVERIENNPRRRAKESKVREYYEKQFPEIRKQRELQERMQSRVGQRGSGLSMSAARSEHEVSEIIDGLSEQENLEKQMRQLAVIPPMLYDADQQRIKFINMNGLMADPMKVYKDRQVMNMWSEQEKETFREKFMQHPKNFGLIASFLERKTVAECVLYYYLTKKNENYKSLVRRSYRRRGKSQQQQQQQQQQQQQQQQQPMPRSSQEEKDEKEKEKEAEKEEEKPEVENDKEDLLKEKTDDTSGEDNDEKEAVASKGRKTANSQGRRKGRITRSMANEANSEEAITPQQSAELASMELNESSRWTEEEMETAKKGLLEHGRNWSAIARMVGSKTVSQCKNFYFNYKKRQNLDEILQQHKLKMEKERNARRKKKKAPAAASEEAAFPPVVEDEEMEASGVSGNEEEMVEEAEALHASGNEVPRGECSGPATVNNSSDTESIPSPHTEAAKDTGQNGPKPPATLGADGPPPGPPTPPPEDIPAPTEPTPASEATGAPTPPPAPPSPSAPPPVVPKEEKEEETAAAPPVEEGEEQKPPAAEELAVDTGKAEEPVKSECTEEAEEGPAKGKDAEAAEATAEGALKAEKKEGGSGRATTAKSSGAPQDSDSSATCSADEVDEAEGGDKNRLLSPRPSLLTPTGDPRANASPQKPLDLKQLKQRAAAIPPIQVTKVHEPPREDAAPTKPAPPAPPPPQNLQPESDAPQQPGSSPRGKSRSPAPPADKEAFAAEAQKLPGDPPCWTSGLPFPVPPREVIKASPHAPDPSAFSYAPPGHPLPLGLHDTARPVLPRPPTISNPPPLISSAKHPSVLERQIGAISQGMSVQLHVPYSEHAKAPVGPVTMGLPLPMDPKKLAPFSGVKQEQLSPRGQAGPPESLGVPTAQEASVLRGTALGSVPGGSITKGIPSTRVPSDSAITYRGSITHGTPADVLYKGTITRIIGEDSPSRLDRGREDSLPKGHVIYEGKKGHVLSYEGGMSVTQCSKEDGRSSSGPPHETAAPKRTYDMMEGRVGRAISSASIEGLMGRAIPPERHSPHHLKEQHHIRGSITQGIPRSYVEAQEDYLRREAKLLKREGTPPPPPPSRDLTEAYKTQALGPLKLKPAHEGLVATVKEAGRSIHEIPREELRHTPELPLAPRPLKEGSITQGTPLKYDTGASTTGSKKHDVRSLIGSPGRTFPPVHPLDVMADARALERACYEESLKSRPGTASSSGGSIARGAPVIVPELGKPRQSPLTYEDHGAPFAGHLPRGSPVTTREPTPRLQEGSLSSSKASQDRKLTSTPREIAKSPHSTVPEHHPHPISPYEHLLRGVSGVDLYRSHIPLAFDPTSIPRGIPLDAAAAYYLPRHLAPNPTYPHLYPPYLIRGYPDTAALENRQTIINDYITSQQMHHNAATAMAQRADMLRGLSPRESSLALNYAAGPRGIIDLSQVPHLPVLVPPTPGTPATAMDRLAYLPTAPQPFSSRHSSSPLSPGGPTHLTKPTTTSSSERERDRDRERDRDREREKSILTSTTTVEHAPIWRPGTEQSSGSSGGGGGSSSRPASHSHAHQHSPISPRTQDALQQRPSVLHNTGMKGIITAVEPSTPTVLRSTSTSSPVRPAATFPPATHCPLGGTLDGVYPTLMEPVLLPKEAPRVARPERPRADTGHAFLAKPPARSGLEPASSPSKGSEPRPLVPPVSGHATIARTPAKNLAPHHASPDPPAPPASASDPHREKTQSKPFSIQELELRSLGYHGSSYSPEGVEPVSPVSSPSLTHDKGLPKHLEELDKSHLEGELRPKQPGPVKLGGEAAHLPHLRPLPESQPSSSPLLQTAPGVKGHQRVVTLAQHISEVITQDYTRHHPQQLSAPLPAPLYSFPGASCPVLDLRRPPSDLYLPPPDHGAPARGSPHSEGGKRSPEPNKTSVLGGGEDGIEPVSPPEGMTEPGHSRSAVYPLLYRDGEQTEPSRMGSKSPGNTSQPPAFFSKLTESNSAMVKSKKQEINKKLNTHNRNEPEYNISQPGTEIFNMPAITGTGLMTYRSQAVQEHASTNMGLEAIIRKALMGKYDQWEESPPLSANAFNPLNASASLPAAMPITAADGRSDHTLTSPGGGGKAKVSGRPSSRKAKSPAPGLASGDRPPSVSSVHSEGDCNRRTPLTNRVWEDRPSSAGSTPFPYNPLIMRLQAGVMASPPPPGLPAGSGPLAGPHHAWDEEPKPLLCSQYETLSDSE
Chain of Histone deacetylase 2 (Q92769 whole entry): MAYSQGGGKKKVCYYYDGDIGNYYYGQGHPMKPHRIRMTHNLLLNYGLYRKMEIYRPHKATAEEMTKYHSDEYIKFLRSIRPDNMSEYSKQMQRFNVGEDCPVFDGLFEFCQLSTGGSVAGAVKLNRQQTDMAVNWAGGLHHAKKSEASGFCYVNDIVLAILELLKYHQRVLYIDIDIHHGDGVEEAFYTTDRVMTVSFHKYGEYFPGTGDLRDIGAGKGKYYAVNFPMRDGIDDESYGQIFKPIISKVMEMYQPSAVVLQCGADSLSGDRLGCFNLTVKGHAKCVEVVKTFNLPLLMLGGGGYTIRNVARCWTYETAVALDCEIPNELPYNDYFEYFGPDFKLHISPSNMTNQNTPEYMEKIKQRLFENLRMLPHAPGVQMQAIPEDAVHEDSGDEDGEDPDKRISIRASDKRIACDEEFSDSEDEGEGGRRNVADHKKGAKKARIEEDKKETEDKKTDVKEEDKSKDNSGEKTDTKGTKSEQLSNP
Chain of Histone deacetylase 1 (Q13547 whole entry): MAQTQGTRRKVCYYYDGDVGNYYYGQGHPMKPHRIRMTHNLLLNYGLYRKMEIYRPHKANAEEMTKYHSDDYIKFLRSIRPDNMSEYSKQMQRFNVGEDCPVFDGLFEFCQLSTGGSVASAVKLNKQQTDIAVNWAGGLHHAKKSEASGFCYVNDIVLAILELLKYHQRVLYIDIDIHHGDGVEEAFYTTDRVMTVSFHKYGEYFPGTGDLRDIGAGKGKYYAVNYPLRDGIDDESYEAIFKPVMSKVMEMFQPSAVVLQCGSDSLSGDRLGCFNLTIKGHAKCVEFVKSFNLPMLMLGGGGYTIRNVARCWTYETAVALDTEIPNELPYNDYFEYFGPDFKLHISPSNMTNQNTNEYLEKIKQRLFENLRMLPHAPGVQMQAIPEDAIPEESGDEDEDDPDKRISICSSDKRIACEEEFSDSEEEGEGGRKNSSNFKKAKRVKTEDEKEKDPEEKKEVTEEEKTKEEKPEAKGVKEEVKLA

IC50 [1] [µM] | inhibition [2] [%] | IC50 (Histone deacetylase 1) [µM] | IC50 (Histone deacetylase 2) [µM] | IC50 (Histone deacetylase 8) [µM] | SMILES | other results
> 100 | 5.7 | 24 | 99 | 0.21 | CCOc1ccc(C2c3ccccc3CCN2CCC(=O)NO)cc1 (stereo not given) | –
10 | 35 | 4.4 | 40 | 0.95 | O=C(CCN1CCc2ccccc2C1c1ccccc1)NO (stereo not given) | –
> 100 | 21 | 27 | > 100 | 0.082 | COc1ccc(C2c3ccccc3CCN2CCC(=O)NO)cc1 (stereo not given) | inhibition (SH-SY5Y [3]): inactive; inhibition (SH-SY5Y [4]): inactive; Activity (SH-SY5Y [5]): Active; Ratio IC50 (Homo sapiens [6]): 330
75 | 32 | > 100 | > 100 | 6.7 | O=C(CCN1CCc2ccccc2C1C1CCCCC1)NO (stereo not given) | –
– | – | – | – | – | COc1ccc(Cn2ccc3ccc(C(=O)NO)cc32)cc1 | Activity (Kelly): Active; inhibition (SH-SY5Y [7]): inactive; inhibition (SH-SY5Y [8]): inactive; Activity (SH-SY5Y [9]): Active; Activity (SK-N-AS): Active; Activity (IMR-5 [10]): Active
72 | – | 50 | > 100 | > 100 | O=C(CCNCc1ccccc1)NO | –
0.81 | 93 | 0.77 | 2.7 | 0.044 | O=C(CCCCN1CCc2ccccc2C1c1ccccc1)NO (stereo not given) | Ratio IC50 (Homo sapiens [11]): 61; Ratio IC50 (Homo sapiens [12]): 18; Ratio IC50 (Homo sapiens [6]): 18
1.1 | – | 1.1 | 2.7 | 4 | O=C(CCCCCCN(Cc1ccccc1)Cc1ccccc1)NO | –
29 | 30 | 18 | 29 | 0.48 | CC(C)(C)c1ccc(C2c3ccccc3CCN2CCC(=O)NO)cc1 (stereo not given) | –
38 | 39 | 7.3 | 47 | 0.055 | O=C(CCN1CCc2ccccc2C1c1ccc(-c2ccccc2)cc1)NO (stereo not given) | inhibition (SH-SY5Y [3]): inactive; EC50 (IMR-5 [13]): 5.8 µM; inhibition (SH-SY5Y [4]): inactive; EC50 (SH-SY5Y [14]): 0.76 µM; Ratio IC50 (Homo sapiens [6]): 135
> 100 | 17 | 37 | > 100 | 0.34 | O=C(CCN1CCc2ccccc2C1c1cccc(C(F)(F)F)c1)NO (stereo not given) | –
52 | – | 33 | > 100 | 1.4 | O=C(CCN(Cc1ccccc1)Cc1ccccc1)NO | Ratio IC50 (Homo sapiens [11]): > 71; Ratio IC50 (Homo sapiens [12]): 37; Ratio IC50 (Homo sapiens [6]): 24
34 | 27 | 13 | 69 | 0.11 | COc1cccc(C2c3ccccc3CCN2CCC(=O)NO)c1 (stereo not given) | –
27 | 26 | 18 | > 100 | 0.19 | O=C(CCN1CCc2ccccc2C1c1ccc(C(F)(F)F)cc1)NO (stereo not given) | –
3.4 | 74 | 2.4 | 13 | 0.39 | O=C(CCN1CCc2ccccc2C1c1ccc2ccccc2c1)NO (stereo not given) | –
> 100 | 17 | > 100 | > 100 | 19 | O=C(CN1CCc2ccccc2C1c1ccccc1)NO (stereo not given) | –
22 | – | 14 | 58 | 10 | O=C(CCCCNCc1ccccc1)NO | –
98 | 31 | 57 | > 100 | 19 | O=C(CCN1CCc2ccccc2C1)NO | –
0.097 | 97 | 0.098 | 0.33 | 1.9 | O=C(CCCCCCN1CCc2ccccc2C1)NO | –
0.43 | – | 0.34 | 3.1 | 1.8 | O=C(CCCCCCNCc1ccccc1)NO | –
1.4 | – | 1.8 | 5.4 | 1.9 | O=C(CCCCN(Cc1ccccc1)Cc1ccccc1)NO | –

Reference: ChEMBL document CHEMBL4190328, “Design, Synthesis, and Biological Evaluation of Tetrahydroisoquinoline-Based Histone Deacetylase 8 Selective Inhibitors” (ACS Med Chem Lett, 2017)
